Source: ChEMBL document CHEMBL1146380, “Synthesis, antimicrobial activity, and QSAR studies of furan-3-carboxamides” (2007)
Values after ≈ are worked out from the molar mass of the structure shown. Active and inactive are the calls of the source. No cut-off for these calls is given here.

Key:
[1] = system: Salmonella enterica subsp. enterica serovar Setubal; assay: (§1) Antimicrobial activity against Salmonella setubal ATCC 19196 by broth microdilution method; type: functional
In short: (§2)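 Bacteria grown overnight on Mueller–Hinton agar. Colonies were suspended in saline to McFarland turbidity (about 10^8 cfu/mL), diluted 1:100 in saline, then 1:20 in Mueller–Hinton broth, giving 5 · 10^4 cfu/mL per well. DMSO-dissolved compound was tested in twofold dilutions from 320 to 1.25 at 35 °C for 24 h. MIC was the lowest concentration with no visible turbidity (M7-A4). Bactericidal concentration was read by subculturing clear wells on Mueller–Hinton agar.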

[2] = as §1; type: functional, Salmonella enterica subsp. enterica serovar Setubal; conditions: Salmonella enterica; in short: as §2
Pseudomonas aeruginosa = assay: Antimicrobial activity against Pseudomonas aeruginosa ATCC 27853 by broth microdilution method; type: functional; in short: as §2
Aspergillus terreus = assay: Antimicrobial activity against Aspergillus terreus isolate by broth microdilution method; type: functional
Escherichia coli = assay: Antimicrobial activity against Escherichia coli ATCC 25922 by broth microdilution method; type: functional; in short: as §2
Candida dubliniensis = assay: Antimicrobial activity against Candida dubliniensis CBS 7987 by broth microdilution method; type: functional
In short: (§3)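 Yeasts grown on potato dextrose agar. Inoculum was standardized by McFarland turbidity as for bacteria, into RPMI 1640 broth (M27-A2). DMSO-dissolved compound was tested in twofold dilutions from 320 to 1.25 at 35 °C for 24 h, in duplicate. MIC was the lowest concentration completely inhibiting visible growth. Fungicidal concentration was read by subculturing 20 µL from clear wells on Sabouraud dextrose agar at 35 °C.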

Klebsiella pneumoniae = assay: Antimicrobial activity against Klebsiella pneumoniae ATCC 1003 by broth microdilution method; type: functional; in short: as §2
Staphylococcus aureus = assay: Antimicrobial activity against Staphylococcus aureus ATCC 25923 by broth microdilution method; type: functional; in short: as §2
Aspergillus niger = assay: Antimicrobial activity against Aspergillus niger isolate by broth microdilution method; type: functional
Fusarium solani = assay: Antimicrobial activity against Fusarium solani isolate by broth microdilution method; type: functional
Candida albicans = assay: Antimicrobial activity against Candida albicans ATCC 44373 by broth microdilution method; type: functional; in short: as §3
Aspergillus flavus = assay: Antimicrobial activity against Aspergillus flavus isolate by broth microdilution method; type: functional
Scedosporium boydii = assay: Antimicrobial activity against Pseudallescheria boydii isolate by broth microdilution method; type: functional
[3] = system: Cryptococcus deneoformans; assay: Antimicrobial activity against Cryptococcus neoformans var.neoformans serotype D ATCC 28952 by broth microdilution method; type: functional
In short: (§4)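 Organism grown on potato dextrose agar, with turbidity-standardized inoculum in RPMI 1640 broth (M27-A2). DMSO-dissolved compound was tested in twofold dilutions from 320 to 1.25 at 35 °C, incubated up to 72 h, in duplicate. MIC was the lowest concentration with no visible growth. Cidal concentration was read by subculturing 20 µL from clear wells on Sabouraud dextrose agar, incubated for the same period.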

Saccharomyces cerevisiae = assay: Antimicrobial activity against Saccharomyces cerevisiae ATCC 2601 by broth microdilution method; type: functional; in short: as §4
Aspergillus fumigatus = assay: Antimicrobial activity against Aspergillus fumigatus isolate by broth microdilution method; type: functional
Rhizopus arrhizus = assay: Antimicrobial activity against Rhizopus oryzae isolate by broth microdilution method; type: functional
Sporothrix schenckii = assay: Antimicrobial activity against Sporothrix schenckii ATCC 1146 by broth microdilution method; type: functional
Prototheca zopfii = assay: Antimicrobial activity against Prototheca zopfii by broth microdilution method; type: functional; in short: as §4
Nakaseomyces glabratus = assay: Antimicrobial activity against Candida glabrata […] by broth microdilution method; type: functional; in short: as §3

## O=C(NCc1cccnc1)c1ccoc1
[1]
  Activity: inactive
[2]
  MIC: 320 µg/mL (≈ 1580 µM)
Pseudomonas aeruginosa
  Activity: inactive
  MIC: 320 µg/mL (≈ 1580 µM)
Aspergillus terreus
  Activity: inactive
  MIC: 320 µg/mL (≈ 1580 µM)
Escherichia coli
  Activity: inactive
  MIC: 320 µg/mL (≈ 1580 µM)
Candida dubliniensis
  Activity: inactive
  MIC: 320 µg/mL (≈ 1580 µM)
Klebsiella pneumoniae
  Activity: inactive
  MIC: 320 µg/mL (≈ 1580 µM)
Staphylococcus aureus
  Activity: inactive
  MIC: 320 µg/mL (≈ 1580 µM)
Aspergillus niger
  MFC: 320 µg/mL (≈ 1580 µM)
  MIC: 320 µg/mL (≈ 1580 µM)
Fusarium solani
  Activity: inactive
  MIC: 320 µg/mL (≈ 1580 µM)
Candida albicans
  Activity: inactive
Aspergillus flavus
  Activity: inactive
Scedosporium boydii
  MFC: 160 µg/mL (≈ 791 µM)
  MIC: 160 µg/mL (≈ 791 µM)
[3]
  MFC: 320 µg/mL (≈ 1580 µM)
  MIC: 160 µg/mL (≈ 791 µM)
Saccharomyces cerevisiae
  MFC: 320 µg/mL (≈ 1580 µM)
  MIC: 320 µg/mL (≈ 1580 µM)
Aspergillus fumigatus
  MFC: 320 µg/mL (≈ 1580 µM)
  MIC: 320 µg/mL (≈ 1580 µM)
Rhizopus arrhizus
  MFC: 320 µg/mL (≈ 1580 µM)
  MIC: 320 µg/mL (≈ 1580 µM)
Sporothrix schenckii
  MFC: 320 µg/mL (≈ 1580 µM)
  MIC: 320 µg/mL (≈ 1580 µM)
Prototheca zopfii
  MFC: 160 µg/mL (≈ 791 µM)
  MIC: 160 µg/mL (≈ 791 µM)
Nakaseomyces glabratus
  Activity: inactive

## Cc1ccc(S(=O)(=O)NNC(=O)c2ccoc2)cc1
[1]
  Activity: inactive
[2]
  MIC: 320 µg/mL (≈ 1140 µM)
Pseudomonas aeruginosa
  MBC: 320 µg/mL (≈ 1140 µM)
  MIC: 160 µg/mL (≈ 571 µM)
Aspergillus terreus
  Activity: inactive
  MIC: 320 µg/mL (≈ 1140 µM)
Escherichia coli
  Activity: inactive
  MIC: 320 µg/mL (≈ 1140 µM)
Candida dubliniensis
  Activity: inactive
Klebsiella pneumoniae
  Activity: inactive
  MIC: 320 µg/mL (≈ 1140 µM)
Staphylococcus aureus
  Activity: inactive
  MIC: 320 µg/mL (≈ 1140 µM)
Aspergillus niger
  Activity: inactive
Fusarium solani
  Activity: inactive
  MIC: 320 µg/mL (≈ 1140 µM)
Candida albicans
  Activity: inactive
Aspergillus flavus
  Activity: inactive
  MIC: 320 µg/mL (≈ 1140 µM)
Scedosporium boydii
  MFC: 160 µg/mL (≈ 571 µM)
  MIC: 160 µg/mL (≈ 571 µM)
[3]
  MFC: 320 µg/mL (≈ 1140 µM)
  MIC: 320 µg/mL (≈ 1140 µM)
Saccharomyces cerevisiae
  MFC: 320 µg/mL (≈ 1140 µM)
  MIC: 160 µg/mL (≈ 571 µM)
Aspergillus fumigatus
  MFC: 320 µg/mL (≈ 1140 µM)
  MIC: 320 µg/mL (≈ 1140 µM)
Rhizopus arrhizus
  Activity: inactive
  MIC: 320 µg/mL (≈ 1140 µM)
Sporothrix schenckii
  Activity: inactive
  MIC: 160 µg/mL (≈ 571 µM)
Prototheca zopfii
  Activity: inactive
  MIC: 320 µg/mL (≈ 1140 µM)
Nakaseomyces glabratus
  Activity: inactive

## O=C(NNc1ccccc1)c1ccoc1
[1]
  Activity: inactive
[2]
  MIC: 320 µg/mL (≈ 1580 µM)
Pseudomonas aeruginosa
  Activity: inactive
  MIC: 320 µg/mL (≈ 1580 µM)
Aspergillus terreus
  MFC: 40 µg/mL (≈ 198 µM)
  MIC: 40 µg/mL (≈ 198 µM)
Escherichia coli
  Activity: inactive
  MIC: 320 µg/mL (≈ 1580 µM)
Candida dubliniensis
  MFC: 320 µg/mL (≈ 1580 µM)
  MIC: 320 µg/mL (≈ 1580 µM)
Klebsiella pneumoniae
  Activity: inactive
  MIC: 320 µg/mL (≈ 1580 µM)
Staphylococcus aureus
  Activity: inactive
  MIC: 320 µg/mL (≈ 1580 µM)
Aspergillus niger
  MFC: 40 µg/mL (≈ 198 µM)
  MIC: 20 µg/mL (≈ 98.9 µM)
Fusarium solani
  MFC: 2.5 µg/mL (≈ 12.4 µM)
  MIC: 2.5 µg/mL (≈ 12.4 µM)
Candida albicans
  MFC: 320 µg/mL (≈ 1580 µM)
  MIC: 320 µg/mL (≈ 1580 µM)
Aspergillus flavus
  MFC: 20 µg/mL (≈ 98.9 µM)
  MIC: 10 µg/mL (≈ 49.5 µM)
Scedosporium boydii
  MFC: 320 µg/mL (≈ 1580 µM)
  MIC: 10 µg/mL (≈ 49.5 µM)
[3]
  MFC: 160 µg/mL (≈ 791 µM)
  MIC: 160 µg/mL (≈ 791 µM)
Saccharomyces cerevisiae
  MFC: 320 µg/mL (≈ 1580 µM)
  MIC: 320 µg/mL (≈ 1580 µM)
Aspergillus fumigatus
  MFC: 20 µg/mL (≈ 98.9 µM)
  MIC: 20 µg/mL (≈ 98.9 µM)
Rhizopus arrhizus
  MFC: 320 µg/mL (≈ 1580 µM)
  MIC: 320 µg/mL (≈ 1580 µM)
Sporothrix schenckii
  MFC: 320 µg/mL (≈ 1580 µM)
  MIC: 10 µg/mL (≈ 49.5 µM)
Prototheca zopfii
  MFC: 320 µg/mL (≈ 1580 µM)
  MIC: 160 µg/mL (≈ 791 µM)
Nakaseomyces glabratus
  Activity: inactive
  MIC: 320 µg/mL (≈ 1580 µM)

## O=C(NCCC1CCN(Cc2ccccc2)CC1)c1ccoc1
[1]
  Activity: inactive
[2]
  MIC: 320 µg/mL (≈ 1020 µM)
Pseudomonas aeruginosa
  Activity: inactive
  MIC: 20 µg/mL (≈ 64 µM)
Aspergillus terreus
  Activity: inactive
  MIC: 320 µg/mL (≈ 1020 µM)
Escherichia coli
  MBC: 320 µg/mL (≈ 1020 µM)
  MIC: 160 µg/mL (≈ 512 µM)
Candida dubliniensis
  MFC: 160 µg/mL (≈ 512 µM)
  MIC: 160 µg/mL (≈ 512 µM)
Klebsiella pneumoniae
  MIC: 160 µg/mL (≈ 512 µM)
Klebsiella pneumoniae; read-out: MFC
  MBC: 320 µg/mL (≈ 1020 µM)
Staphylococcus aureus
  MIC: 40 µg/mL (≈ 128 µM)
Staphylococcus aureus; read-out: MFC
  MBC: 160 µg/mL (≈ 512 µM)
Aspergillus niger
  Activity: inactive
  MIC: 320 µg/mL (≈ 1020 µM)
Fusarium solani
  Activity: inactive
  MIC: 320 µg/mL (≈ 1020 µM)
Candida albicans
  MFC: 320 µg/mL (≈ 1020 µM)
  MIC: 160 µg/mL (≈ 512 µM)
Aspergillus flavus
  Activity: inactive
  MIC: 320 µg/mL (≈ 1020 µM)
Scedosporium boydii
  MFC: 80 µg/mL (≈ 256 µM)
  MIC: 40 µg/mL (≈ 128 µM)
[3]
  Activity: inactive
  MIC: 320 µg/mL (≈ 1020 µM)
Saccharomyces cerevisiae
  MFC: 160 µg/mL (≈ 512 µM)
  MIC: 80 µg/mL (≈ 256 µM)
Aspergillus fumigatus
  Activity: inactive
  MIC: 320 µg/mL (≈ 1020 µM)
Rhizopus arrhizus
  Activity: inactive
  MIC: 320 µg/mL (≈ 1020 µM)
Sporothrix schenckii
  Activity: inactive
  MIC: 20 µg/mL (≈ 64 µM)
Prototheca zopfii
  MFC: 320 µg/mL (≈ 1020 µM)
  MIC: 320 µg/mL (≈ 1020 µM)
Nakaseomyces glabratus
  MFC: 320 µg/mL (≈ 1020 µM)
  MIC: 320 µg/mL (≈ 1020 µM)
